The list is not random: actives were taken first. Their share in the collection is about 2.3%.
Env fusion inh: inhibitors of HIV Env-mediated cell fusion | HeLa-JRFL Env/CEM21 cell fusion, luciferase | inhibition, % at 12.3 µM | hit rate 1.1% among 360,000 | AID 651610;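 active means mean replicate inhibition score of at least 50 and every replicate individually at or above 50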;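 further: 0% = plate neutral controls and 100% = maraviroc near 300 nM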
Arrestin-AP2 inh: inhibitors of human beta-arrestin and AP2 interaction; FITC-arrestin peptide / GST-AP2 beads, flow cytometry; AP2 beta2 appendage carries R879A mutation; inhibition, % at 10 µM; hit rate 0.31% among 340,000; AID 504490;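 active means inhibition above a set limit, near 3 SD of compounds lacking own fluorescence, cut at about 54% in these data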;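 further: plate controls were DMSO wells for no effect and 5 µM unlabelled arrestin peptide for full effect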
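Assay system: GST-AP2 R879A bound to glutathione beads, E. coli-expressed; Medium: PBS with 0.05% Tween 20 and 0.1% BSA; Also added: fluorescein-tagged arrestin peptide at 50 nM final; Timing: 12 min plus 1 h, RT; Measured by: flow cytometry, FL1 (488/535 nm); Evaluation: percent drop in bead-associated FITC signal.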
PfHsp90 yeast 2: growth inhibition of yeast expressing Plasmodium Hsp90. S. cerevisiae expressing PfHsp90, BacTiter-Glo ATP, 48 h; yeast lacking PDR1 and PDR3 efflux regulators. inhibition, % at 9.4 µM. hit rate 0.32% among 310,000;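 active means every replicate shows inhibition above about 80%, whatever the replicate mean, limit read from the data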;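 further: 0% = DMSO neutral controls and 100% = 20 µM radicicol positive controls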
Glyco luc inh: blocks N-linked glycosylation in D54 reporter cells | D54 ERlucT glycosylation luciferase reporter, 24 h; percent of 100 nM tunicamycin response | reporter increase, % at 12.5 µM | hit rate 0.23% among 360,000 | AID 588692;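 active means mean luciferase reporter signal, scaled so untreated is 0 and the glycosylation-blocking control 100, at or above a set limit in every replicate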;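 further: luciferase carries N-glycosylation sites so blocking glycosylation raises the light; 0% = median of neutral control wells and 100% = median of 100 nM tunicamycin wells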
Rtt109 HAT inh: C. albicans Rtt109 histone acetyltransferase inhibition; inhibition, % at 34.9 µM; purified Rtt109/Vps75, ThioGlo CoA-SH fluorescence, 4 h; AID 540336; hit rate 0.16% among 330,000; Q5AAJ8;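 active means inhibition of at least 50% in every replicate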
Target sequence (Q5AAJ8 whole entry, looked up): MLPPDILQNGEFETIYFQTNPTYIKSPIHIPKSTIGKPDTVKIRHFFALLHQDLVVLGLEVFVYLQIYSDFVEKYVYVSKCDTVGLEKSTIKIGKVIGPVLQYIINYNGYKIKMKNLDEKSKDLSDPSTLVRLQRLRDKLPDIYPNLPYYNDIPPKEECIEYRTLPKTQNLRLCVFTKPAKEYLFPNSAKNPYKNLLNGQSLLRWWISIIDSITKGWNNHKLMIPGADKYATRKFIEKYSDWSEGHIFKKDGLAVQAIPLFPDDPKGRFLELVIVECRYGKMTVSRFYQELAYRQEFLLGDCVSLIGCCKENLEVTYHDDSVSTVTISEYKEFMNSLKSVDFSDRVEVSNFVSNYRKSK
PAX8 inh HTS: PAX8 transcriptional activity inhibition; hit rate 1.2% among 360,000; inhibition, % at 12.6 µM; RMG-I TPO-luciferase reporter, SteadyGlo, 24 h;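 active means mean replicate inhibition at least 60% with every replicate also reaching 60%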;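 further: luciferase light reporting Pax8 driven TPO promoter activity; plate controls were median of neutral control wells for no effect and mitoxantrone controls for full effect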
* = called active by the depositor; i = inactive; ? = inconclusive; . = not tested or not shown; ! = a repeat was not active; [ ] = another dose, or the depositor's remark.

SMILES | Env fusion inh | Arrestin-AP2 inh | PfHsp90 yeast 2 | Glyco luc inh | Rtt109 HAT inh | PAX8 inh HTS
CC1CC(C)C(=O)C(C(CC2CC(=O)NC(=O)C2)OC(=O)CC(=O)c2ccccc2)C1 (centres undefined) | ? | 6 | . | -19 | 10 | 85*
Cc1ccc(/C=C2/SC(=S)N(CCCC(=O)Nc3ccc(O)cc3)C2=O)cc1 | 55* | 3 | 0 | -5 | 4 | 81*
COc1ccc(C#Cc2ccc3c(c2)c(=O)c2ccccc2n3C)cc1 | -23 | -5 | -22 | 2 | -10 | -11
COc1cccc(CN(Cc2ccccc2F)S(=O)(=O)c2ccc(S(=O)(=O)NCc3ccccc3)cc2)c1 | 68* | . | -13 | -3 | -2 | 24
CN(C)C(=O)C[C@@H]1CC[C@@H](NC(=O)C2CCOCC2)[C@H](CO)O1 | 13[16.7 µM] | . | . | . | . | -19
COc1ccc(/C=N/N=C/c2ccc(OC)c(OC)c2)cc1OC | -6 | 3 | . | 0 | -10 | 7
O=C(CNC(=O)c1cccc(Br)c1)N/N=C/c1cccs1 | -9 | 3 | -10 | 0 | 59* | 31
COc1ccc(-c2nc(CS(=O)CC(=O)NCc3ccco3)c(C)o2)cc1OC (centres undefined) | 73* | -1 | -24 | 0 | 6 | -3
O=C1[C@H]2[C@@H](c3ccc(F)cc3)N3C(=O)N(c4ccccc4)C(=O)[C@@]3(Cc3ccc(Cl)cc3)[C@H]2C(=O)N1C1CCCCC1 | 100* | 18 | 11 | 0 | 9 | 17
COc1ccc(C(=O)c2cc([N+](=O)[O-])ccc2N2CCOCC2)cc1 | -6 | 0 | 20 | 16 | 7 | 105*
CC1CC(=O)NN=C1c1ccc(NCCO)c([N+](=O)[O-])c1 (centres undefined) | 62* | -1 | -24 | 1 | 9 | .
COc1cc(/C=C(\C#N)C(=O)N2CCOCC2)cc(Br)c1O | 9 | -7 | 9 | 2 | 11 | -7
C[C@@H]1CCCCO[C@@H](CN(C)C(=O)c2ccncc2)[C@H](C)CN([C@H](C)CO)C(=O)c2cc(N(C)C)ccc2O1 | -18[16.7 µM] | . | . | . | . | -11
COc1cccc(S(=O)(=O)N(C)C[C@@H]2OCc3ccccc3-c3c(n(C)c4ccccc34)C(=O)N([C@@H](C)CO)C[C@@H]2C)c1 | 60*[16.7 µM] | . | . | . | . | 82*
O=C(Nc1ccccc1)N1C[C@@H]2N[C@H](C1)[C@@H]2c1ccc(/C=C/c2ccccc2)cc1 | . | . | . | . | . | 113*
O=[N+]([O-])c1cc(Br)ccc1NS(=O)(=O)c1ccccc1 | -53 | 1 | -73 | 3 | 1 | 4
O=C(Nc1cccc(C(F)(F)F)c1)c1cccnc1 | . | 3 | . | 3 | 25 | .
CCC(=O)N[C@H]1CC[C@H](CC(=O)NCCN2CCCCC2)O[C@@H]1CO | 1[16.7 µM] | . | . | . | . | -6
COc1cccc(CNC(C)C(=O)Nc2ccc3c(c2)OCCO3)c1 (centres undefined) | -2 | 0 | 8 | 0 | 5 | 7
CC(=O)N1[C@@H]2c3ccc(-c4ccccc4)c(=O)n3C[C@H]1[C@H](CO)[C@H]2C(=O)N1CCN(C)CC1 | . | . | . | . | . | -15
Oc1ccc(C[C@H]2CN([C@@H](Cc3ccc(O)cc3)CN3CCC[C@@H]3CN3C(=S)NC[C@@H]3Cc3ccccc3)C(=S)N2CCc2ccccc2)cc1 | -117 | . | . | -3 | . | 22
C[C@@H]1CN([C@H](C)CO)S(=O)(=O)c2ccc(-c3ccc(C(=O)N(C)C)cc3)cc2O[C@@H]1CN(C)C(=O)C1CCC1 | . | . | . | . | . | -1
COc1ccccc1NC(=O)N1C[C@@H]2[C@H](c3ccccc31)[C@H](CO)N2C(=O)C1CC1 | . | . | . | . | . | 21
COc1ccc(NC(=O)C(=O)NCC2CCCN2S(=O)(=O)c2ccc(C)cc2)cc1 (centres undefined) | -2 | 1 | 11 | 6 | 4 | 104*
C[C@@H]1CN([C@H](C)CO)S(=O)(=O)c2ccc(-c3ccccc3)cc2O[C@H]1CN(C)Cc1ccccc1 | 55*[16.7 µM] | . | . | . | . | .
SMILES | Env fusion inh | Arrestin-AP2 inh | PfHsp90 yeast 2 | Glyco luc inh | Rtt109 HAT inh | PAX8 inh HTS
O=C(NCc1ccco1)c1ccc(Cn2c(=O)c3ccccc3n(Cc3cccc(F)c3)c2=O)cc1 | 85* | -2 | -18 | -3 | -3 | .
C[C@@H]1CCCCO[C@H](CN(C)Cc2ccc(Cl)c(Cl)c2)[C@@H](C)CN([C@H](C)CO)C(=O)c2cc(NC(=O)CCCCCC(=O)Nc3ccccc3N)ccc2O1 | . | . | . | . | . | 73*
C[C@@H]1CN([C@@H](C)CO)C(=O)c2cc(NC(=O)Cc3ccccc3)ccc2O[C@@H](C)CCCCO[C@@H]1CN(C)Cc1ccc2c(c1)OCO2 | -28[16.7 µM] | . | . | . | . | -3
Cc1ccc(C(=O)c2coc3c2C(=O)C(=O)c2ccccc2-3)cc1 | . | -13 | 141* | ? | 2 | .
CCS(=O)(=O)N1Cc2ccccc2CC1C(=O)Nc1nnc(SCc2c(Cl)cccc2Cl)s1 (centres undefined) | . | 33 | . | -5 | 2 | 113*
C[C@@]12C(=O)N(Cc3ccccc3)CC(=O)N1[C@H]1c3ccccc3OC[C@@H]1[C@@H]2c1ccccc1 | 104* | 1 | -48 | 0 | 1 | -2
Cc1ccc(-n2nnnc2CNC(=O)c2ccc([N+](=O)[O-])o2)cc1C | 15 | 0 | -14 | 0 | 3 | 84*
Cc1ccc(-c2nc(CS(=O)(=O)CC(=O)N3CCCCCC3)c(C)o2)cc1 | 51* | 4 | -10 | 1 | 3 | 31
CC(Nc1cc(C)cc(C)c1)=[N+](C)CCNS(=O)(=O)c1ccc(Cl)cc1 | 61* | 15 | 8 | -2 | -3 | 18
Cc1ccc(-n2c(-c3ccccc3)c[n+]3c2CCc2ccccc2-3)c(C)c1 | 25 | 46 | . | 11 | 6 | 91*
O=C1CN(S(=O)(=O)Cc2ccccc2)C[C@H]2[C@@H](c3ccc(C#Cc4ccc(F)cc4)cc3)[C@@H](CO)N12 | . | . | . | . | . | 0
Nn1c(SCC(=O)N2CCN(S(=O)(=O)c3ccc(Cl)cc3)CC2)nnc1-c1cccs1 | . | 3 | 4 | -1 | 4 | .
Cc1noc(C)c1C(=O)NC(C)C12CC3CC(CC(C3)C1)C2 (centres undefined) | 21 | -7 | 6 | 2 | 1 | -6
CN(C)CCCNc1c2c(nc3ccccc13)CCC2 | 2 | 36 | 8 | 30* | -3 | 2
CC(=O)Nc1ccc(S(=O)(=O)N2CCC(C(=O)c3ccc(F)cc3)CC2)cc1 | -8 | 18 | 5 | -4 | 2 | 11
Cc1ccc(N(CCC#N)C(=O)COC(=O)C2=COCCO2)cc1 | -2 | 2 | -15 | 3 | -8 | -6
COc1cccc(NC(=O)N[C@@H]2CC[C@@H](CC(=O)N3CCCCC3)O[C@@H]2CO)c1 | -1[16.7 µM] | . | . | . | . | -14
C[n+]1c2n(c3ccccc31)N=C(c1ccccc1)CS2 | 61*! | 52 | 5 | 11 | -13 | 28
CCN(C[C@H]1N[C@@](CC)(C(=O)OC)[C@H]2C(=O)N(Cc3ccccc3)C(=O)[C@@H]12)S(=O)(=O)c1ccc(C(C)(C)C)cc1 | 58* | 38 | 1 | -8 | -1 | 1
